In ChEMBL document CHEMBL4406821, “Novel dual inhibitors targeting CDK4 and VEGFR2 synergistically suppressed cancer progression and angiogenesis” (Eur J Med Chem, 2019):
Calls of active or inactive are those of the source. No cut-off for these calls is given here.

Key:
[1] = Toxicity in NOD/SCID BALB/c mouse xenografted with human SiHa cells assessed as reduction in body weight at 20 to 40 mg/kg, po administered for 21 days; format: organism-based; conditions: in vivo, 504 h
[2] = target: Tyrosine-protein kinase Yes (Homo sapiens) (UniProt P07947); assay: Inhibition of recombinant human full length YES at 1 uM using poly(Glu, Tyr) 4:1 as substrate incubated for 40 mins in presence of [gamma-33P]-ATP by scintillation counting method relative to control
[3] = target: Serine/threonine-protein kinase/endoribonuclease IRE1 (Homo sapiens) (UniProt O75460); assay: Inhibition of recombinant human IRE1 (465 to end residues) at 1 uM using myelin basic protein as substrate incubated for 40 mins in presence of [gamma-33P]-ATP by scintillation counting method relative to control
[4] = target: [Pyruvate dehydrogenase (acetyl-transferring)] kinase isozyme 4, mitochondrial (Homo sapiens) (UniProt Q16654); assay: Inhibition of recombinant human full length PDHK4 at 1 uM using KKKYHGHSMSDPGVSYRT as substrate incubated for 40 mins in presence of [gamma-33P]-ATP by scintillation counting method relative to control
In short: (§1)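 Tested at a single 1 uM in an outsourced commercial kinase-profiling panel, read as percent inhibition. Each value is the mean of two independent experiments.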

SiHa [5] = assay: Antiproliferative activity against human SiHa cells assessed as reduction in cell viability at 40 to 80 nM incubated for 48 hrs by EdU staining based laser scanning confocal microscopy; format: functional
In short: (§2)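 Cells, 5×10^4, were seeded in 24-well plates and treated for 48 h. They were then labeled using an EdU Apollo 488 imaging kit with Hoechst 33342 nuclear stain and imaged by laser scanning confocal microscopy. Percent EdU-positive cells = EdU-positive/Hoechst-stained × 100%.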

[6] = target: Ephrin type-B receptor 2 (Homo sapiens) (UniProt P29323); assay: Inhibition of recombinant human EPhB2 (560 to end residues) at 1 uM using poly(Glu, Tyr) 4:1 as substrate incubated for 40 mins in presence of [gamma-33P]-ATP by scintillation counting method relative to control
[7] = target: Serine/threonine-protein kinase PLK1 (Homo sapiens) (UniProt P53350); assay: Inhibition of recombinant human full length PLK1 at 1 uM using casein as substrate incubated for 40 mins in presence of [gamma-33P]-ATP by scintillation counting method relative to control
[8] = target: Cytoplasmic tyrosine-protein kinase BMX (Homo sapiens) (UniProt P51813); assay: Inhibition of recombinant full length human BMX at 1 uM using poly(Glu, Tyr) 4:1 as substrate incubated for 40 mins in presence of [gamma-33P]-ATP by scintillation counting method relative to control
In short: (§3)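 Kinase panel profiling at 1 μM performed by Eurofins KinaseProfiler; percent inhibition reported as mean of two independent experiments.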

[9] = target: Testis-specific serine/threonine-protein kinase 4 (Homo sapiens) (UniProt Q6SA08); assay: Inhibition of recombinant human full length TSSK4 at 1 uM using KKLNRTLSFAEPG as substrate incubated for 40 mins in presence of [gamma-33P]-ATP by scintillation counting method relative to control
In short: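 Single-point inhibition at 1 uM measured in a commercial kinase profiling panel (KinaseProfiler); each value is the mean of two independent experiments.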

[10] = target: Ribosomal protein S6 kinase alpha-3 (Homo sapiens) (UniProt P51812); assay: Inhibition of recombinant human RSK2 (2 to end residues) at 1 uM using KKKNRTLSVA as substrate incubated for 40 mins in presence of [gamma-33P]-ATP by scintillation counting method relative to control
[11] = target: Tyrosine-protein kinase HCK (Homo sapiens) (UniProt P08631); assay: Inhibition of recombinant activated human HCK (230 to 497 residues) at 1 uM using GGMEDIYFEFMGGKKK as substrate incubated for 40 mins in presence of [gamma-33P]-ATP by scintillation counting method relative to control; in short: as §3
SiHa [12] = assay: Induction of cell cycle arrest in human SiHa cells assessed as decrease in cell accumulation in S phase at 40 to 80 nM incubated for 36 hrs by propidium iodide staining based flow cytometry; format: functional
In short: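 Cells were treated with graded concentrations for 36 h, then fixed overnight in 70% ice-cold ethanol at 4°C and resuspended in PBS. Staining used 50 µg/ml PI plus 5 µg/ml RNase at 37°C for 30 min. DNA content was analysed by FACS to give G0/G1, S and G2/M fractions.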

[13] = target: Tyrosine-protein kinase receptor UFO (Homo sapiens) (UniProt P30530); assay: Inhibition of recombinant human AXL (473 to end residues) at 1 uM using KKSRGDYMTMQIG as substrate incubated for 40 mins in presence of [gamma-33P]-ATP by scintillation counting method relative to control; in short: as §3
HUVEC = assay: Antiproliferative activity against HUVEC cells assessed as reduction in cell viability at 20 to 40 nM by CCK8 assay; format: functional, cell-based; conditions: Homo sapiens, TDE = time-dependent effect
In short: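 HUVECs, 3×10³ cells/well, kept in 1640 medium with 10% FBS at 37°C and 5% CO₂. Cells were treated at 20 or 40 nM or vehicle, and viability was read by CCK-8 (absorbance 450 nm) at 0, 12, 24, 36, 48, 60 and 72 h. Five replicates per sample.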

[14] = target: Macrophage colony-stimulating factor 1 receptor (Homo sapiens) (UniProt P07333); assay: Inhibition of recombinant human FMS (538 to end residues) at 1 uM using KKKSPGEYVNIEF as substrate incubated for 40 mins in presence of [gamma-33P]-ATP by scintillation counting method relative to control
[15] = target: Serine/threonine-protein kinase SIK2 (Homo sapiens) (UniProt Q9H0K1); assay: Inhibition of recombinant human SIK2 (1 to 276 residues) at 1 uM using KKKVSRSGLYRSPSMPENLNRPR as substrate incubated for 40 mins in presence of [gamma-33P]-ATP by scintillation counting method relative to control
[16] = target: Eukaryotic elongation factor 2 kinase (Homo sapiens) (UniProt O00418); assay: Inhibition of recombinant human eEF-2K (2 to end residues) at 1 uM using RKKFGESEKTKTKEFL as substrate incubated for 40 mins in presence of [gamma-33P]-ATP by scintillation counting method relative to control; in short: as §1
MDA-MB-231 [17] = assay: Induction of apoptosis in human MDA-MB-231 cells assessed as increase in early apoptotic cells at 20 to 40 nM incubated for 48 hrs by annexin V FITC and propidium iodide staining based flow cytometry; format: functional, cell-based
In short: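 Cells were treated for 48 h, stained with FITC Annexin V and PI, and analyzed by flow cytometry to count early and late apoptotic cells.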

[18] = target: Serine/threonine-protein kinase WNK3 (Homo sapiens) (UniProt Q9BYP7); assay: Inhibition of recombinant human WNK3 (1 to 434 residues) at 1 uM using myelin basic protein as substrate incubated for 40 mins in presence of [gamma-33P]-ATP by scintillation counting method relative to control
MDA-MB-231 [19] = assay: Antiproliferative activity against human MDA-MB-231 cells at 40 nM assessed as reduction in cell viability incubated for 48 hrs by EdU staining based laser scanning confocal microscopy; format: functional; in short: as §2

Chain of [Pyruvate dehydrogenase (acetyl-transferring)] kinase isozyme 4, mitochondrial (Homo sapiens) (Q16654 whole entry, looked up): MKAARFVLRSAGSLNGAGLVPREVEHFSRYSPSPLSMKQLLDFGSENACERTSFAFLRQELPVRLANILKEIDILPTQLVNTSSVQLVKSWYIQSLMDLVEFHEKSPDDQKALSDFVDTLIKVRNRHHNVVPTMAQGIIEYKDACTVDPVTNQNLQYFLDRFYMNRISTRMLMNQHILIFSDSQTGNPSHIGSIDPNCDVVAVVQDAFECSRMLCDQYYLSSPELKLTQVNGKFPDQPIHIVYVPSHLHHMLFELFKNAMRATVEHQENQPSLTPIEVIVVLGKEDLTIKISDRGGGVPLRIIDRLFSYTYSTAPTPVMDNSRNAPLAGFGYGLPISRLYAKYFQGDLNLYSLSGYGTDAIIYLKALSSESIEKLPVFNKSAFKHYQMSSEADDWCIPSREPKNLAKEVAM
Chain of Serine/threonine-protein kinase WNK3 (Homo sapiens) (Q9BYP7 whole entry, the tested form may be a part): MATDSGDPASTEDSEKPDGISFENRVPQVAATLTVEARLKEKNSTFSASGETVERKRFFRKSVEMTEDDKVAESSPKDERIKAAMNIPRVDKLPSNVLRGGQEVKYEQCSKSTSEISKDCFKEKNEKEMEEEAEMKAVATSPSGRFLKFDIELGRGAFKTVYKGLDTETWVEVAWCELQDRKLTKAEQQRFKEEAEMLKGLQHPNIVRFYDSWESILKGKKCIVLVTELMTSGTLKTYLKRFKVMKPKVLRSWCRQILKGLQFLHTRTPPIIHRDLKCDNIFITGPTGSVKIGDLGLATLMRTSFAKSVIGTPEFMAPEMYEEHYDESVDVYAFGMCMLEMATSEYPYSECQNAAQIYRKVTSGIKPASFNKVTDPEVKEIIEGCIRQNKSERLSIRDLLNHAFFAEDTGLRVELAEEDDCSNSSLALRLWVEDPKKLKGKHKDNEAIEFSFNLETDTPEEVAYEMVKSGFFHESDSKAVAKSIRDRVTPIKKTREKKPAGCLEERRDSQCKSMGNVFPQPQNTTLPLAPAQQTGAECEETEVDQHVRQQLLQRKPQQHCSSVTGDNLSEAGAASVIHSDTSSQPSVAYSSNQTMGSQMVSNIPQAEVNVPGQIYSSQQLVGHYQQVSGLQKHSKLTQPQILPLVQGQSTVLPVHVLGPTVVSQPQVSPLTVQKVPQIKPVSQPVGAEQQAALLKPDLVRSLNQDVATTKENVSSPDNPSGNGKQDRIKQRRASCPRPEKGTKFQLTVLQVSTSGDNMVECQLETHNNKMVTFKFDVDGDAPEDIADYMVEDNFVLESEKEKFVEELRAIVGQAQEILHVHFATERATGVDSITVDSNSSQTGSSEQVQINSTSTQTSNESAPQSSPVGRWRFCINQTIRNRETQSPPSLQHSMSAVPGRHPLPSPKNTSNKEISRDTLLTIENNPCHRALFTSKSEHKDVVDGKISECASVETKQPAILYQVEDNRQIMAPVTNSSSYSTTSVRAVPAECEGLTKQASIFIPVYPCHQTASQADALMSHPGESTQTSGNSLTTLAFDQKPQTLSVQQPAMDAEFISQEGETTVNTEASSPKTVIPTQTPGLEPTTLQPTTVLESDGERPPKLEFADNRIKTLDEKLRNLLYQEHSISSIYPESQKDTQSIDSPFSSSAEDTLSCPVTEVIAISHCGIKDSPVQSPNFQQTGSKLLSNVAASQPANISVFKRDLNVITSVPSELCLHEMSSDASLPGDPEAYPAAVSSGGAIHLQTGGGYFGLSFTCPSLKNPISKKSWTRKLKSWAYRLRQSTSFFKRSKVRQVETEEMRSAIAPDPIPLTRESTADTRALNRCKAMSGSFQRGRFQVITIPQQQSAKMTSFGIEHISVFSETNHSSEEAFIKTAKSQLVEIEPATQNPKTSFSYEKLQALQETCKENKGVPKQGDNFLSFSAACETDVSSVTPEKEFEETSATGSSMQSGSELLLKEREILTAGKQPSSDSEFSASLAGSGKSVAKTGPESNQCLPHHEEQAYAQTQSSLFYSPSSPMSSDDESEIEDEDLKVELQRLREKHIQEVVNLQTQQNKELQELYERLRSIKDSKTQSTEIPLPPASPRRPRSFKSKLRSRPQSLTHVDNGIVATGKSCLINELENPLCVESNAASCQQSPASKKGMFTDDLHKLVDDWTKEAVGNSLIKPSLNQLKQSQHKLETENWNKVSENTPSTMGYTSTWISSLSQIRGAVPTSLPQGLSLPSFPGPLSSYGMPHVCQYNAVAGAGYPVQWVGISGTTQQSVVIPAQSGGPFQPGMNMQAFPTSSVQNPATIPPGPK
Chain of Macrophage colony-stimulating factor 1 receptor (Homo sapiens) (P07333 whole entry, the tested form may be a part): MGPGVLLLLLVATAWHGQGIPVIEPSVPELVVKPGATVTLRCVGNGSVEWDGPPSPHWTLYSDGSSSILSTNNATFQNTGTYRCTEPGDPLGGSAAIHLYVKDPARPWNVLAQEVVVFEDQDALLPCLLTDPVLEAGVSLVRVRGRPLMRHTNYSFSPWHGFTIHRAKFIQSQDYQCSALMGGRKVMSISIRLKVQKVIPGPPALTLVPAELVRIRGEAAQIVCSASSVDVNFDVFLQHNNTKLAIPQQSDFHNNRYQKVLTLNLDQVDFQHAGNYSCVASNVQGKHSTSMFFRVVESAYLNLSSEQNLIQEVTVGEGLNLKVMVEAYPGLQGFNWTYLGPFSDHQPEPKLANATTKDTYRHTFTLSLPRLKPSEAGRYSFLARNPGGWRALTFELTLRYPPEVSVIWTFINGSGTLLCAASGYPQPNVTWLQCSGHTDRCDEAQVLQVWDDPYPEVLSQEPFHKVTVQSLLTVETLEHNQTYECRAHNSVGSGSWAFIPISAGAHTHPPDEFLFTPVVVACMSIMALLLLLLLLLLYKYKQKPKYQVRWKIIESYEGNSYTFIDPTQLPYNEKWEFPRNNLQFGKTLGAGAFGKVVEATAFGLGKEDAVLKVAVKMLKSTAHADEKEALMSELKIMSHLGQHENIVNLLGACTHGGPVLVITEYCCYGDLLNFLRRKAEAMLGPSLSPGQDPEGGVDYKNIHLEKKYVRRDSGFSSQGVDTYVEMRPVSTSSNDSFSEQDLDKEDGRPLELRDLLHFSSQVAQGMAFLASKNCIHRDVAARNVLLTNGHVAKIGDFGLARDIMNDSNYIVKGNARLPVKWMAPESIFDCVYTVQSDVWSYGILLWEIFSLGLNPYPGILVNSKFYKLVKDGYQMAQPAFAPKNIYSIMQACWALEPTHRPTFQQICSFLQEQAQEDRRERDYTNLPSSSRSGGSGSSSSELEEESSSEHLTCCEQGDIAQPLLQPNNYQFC
Chain of Serine/threonine-protein kinase PLK1 (Homo sapiens) (P53350 whole entry): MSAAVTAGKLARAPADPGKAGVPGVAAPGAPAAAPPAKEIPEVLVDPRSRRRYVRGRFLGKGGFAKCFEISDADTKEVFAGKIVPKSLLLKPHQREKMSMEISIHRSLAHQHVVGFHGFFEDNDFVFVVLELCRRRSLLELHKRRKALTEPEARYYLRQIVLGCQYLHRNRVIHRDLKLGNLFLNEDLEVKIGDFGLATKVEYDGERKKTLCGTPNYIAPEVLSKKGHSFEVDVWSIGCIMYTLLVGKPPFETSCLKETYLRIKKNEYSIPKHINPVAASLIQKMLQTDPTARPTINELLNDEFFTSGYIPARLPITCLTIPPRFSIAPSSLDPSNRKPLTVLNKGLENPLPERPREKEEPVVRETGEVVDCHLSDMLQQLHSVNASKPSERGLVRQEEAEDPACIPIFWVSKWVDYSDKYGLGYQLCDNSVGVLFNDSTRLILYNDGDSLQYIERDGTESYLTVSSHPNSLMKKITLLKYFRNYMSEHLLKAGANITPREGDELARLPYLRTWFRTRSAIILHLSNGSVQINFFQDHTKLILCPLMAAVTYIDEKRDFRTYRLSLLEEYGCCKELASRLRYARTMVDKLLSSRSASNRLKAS
Chain of Tyrosine-protein kinase receptor UFO (Homo sapiens) (P30530 whole entry): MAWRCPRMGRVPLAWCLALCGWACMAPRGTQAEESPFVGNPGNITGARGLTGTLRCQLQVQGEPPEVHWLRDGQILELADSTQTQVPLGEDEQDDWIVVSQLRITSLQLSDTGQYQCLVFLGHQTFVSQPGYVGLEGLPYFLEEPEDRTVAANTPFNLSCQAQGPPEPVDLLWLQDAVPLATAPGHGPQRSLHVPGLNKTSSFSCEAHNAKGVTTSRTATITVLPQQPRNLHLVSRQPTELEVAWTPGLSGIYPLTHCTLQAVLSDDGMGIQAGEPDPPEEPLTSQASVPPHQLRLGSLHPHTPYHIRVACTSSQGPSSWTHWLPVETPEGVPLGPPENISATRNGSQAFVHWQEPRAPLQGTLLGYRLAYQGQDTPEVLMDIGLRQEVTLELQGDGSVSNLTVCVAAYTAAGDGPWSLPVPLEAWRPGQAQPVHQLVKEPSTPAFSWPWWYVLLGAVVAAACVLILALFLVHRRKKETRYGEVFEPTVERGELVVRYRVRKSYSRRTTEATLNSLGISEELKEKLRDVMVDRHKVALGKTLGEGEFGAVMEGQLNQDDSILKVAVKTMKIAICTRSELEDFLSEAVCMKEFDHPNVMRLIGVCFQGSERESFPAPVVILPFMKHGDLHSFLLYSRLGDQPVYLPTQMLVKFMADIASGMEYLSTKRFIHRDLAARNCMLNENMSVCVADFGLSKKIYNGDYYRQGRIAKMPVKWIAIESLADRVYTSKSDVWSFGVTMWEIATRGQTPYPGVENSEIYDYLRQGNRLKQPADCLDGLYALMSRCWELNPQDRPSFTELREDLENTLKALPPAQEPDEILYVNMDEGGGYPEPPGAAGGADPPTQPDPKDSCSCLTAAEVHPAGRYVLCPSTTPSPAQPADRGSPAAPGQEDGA
Chain of Testis-specific serine/threonine-protein kinase 4 (Homo sapiens) (Q6SA08 whole entry): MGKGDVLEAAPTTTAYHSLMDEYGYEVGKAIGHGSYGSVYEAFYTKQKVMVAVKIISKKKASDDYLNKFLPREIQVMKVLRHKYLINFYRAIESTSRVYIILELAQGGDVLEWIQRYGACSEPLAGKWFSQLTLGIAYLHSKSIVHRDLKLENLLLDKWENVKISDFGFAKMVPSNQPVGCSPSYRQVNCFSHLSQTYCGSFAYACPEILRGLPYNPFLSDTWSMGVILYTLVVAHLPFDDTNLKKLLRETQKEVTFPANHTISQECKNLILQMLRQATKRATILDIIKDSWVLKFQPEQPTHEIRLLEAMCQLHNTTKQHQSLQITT

Structure (SMILES)	Activity [1]	inhibition [2]	inhibition [3]	inhibition [4]	inhibition (SiHa [5])	inhibition [6]	inhibition [7]	inhibition [8]	inhibition [9]	inhibition [10]	inhibition [11]	Activity (SiHa [12])	inhibition [13]	inhibition (HUVEC)	inhibition [14]	inhibition [15]	inhibition [16]	Activity (MDA-MB-231 [17])	inhibition [18]	inhibition (MDA-MB-231 [19])
Cc1ccc(NC(=O)C2(C(=O)Nc3ccc(Nc4ncc(F)c(-c5cc(F)c6nc(C)n(C(C)C)c6c5)n4)cc3)CC2)cc1	Toxic	31%	33%	0%	Active	23%	23%	59%	0%	19%	33%	Active	65%	Tde	64%	43%	0%	Active	17%	
COc1cc2nccc(Oc3ccc(NC(=O)C4(C(=O)Nc5ccc(F)cc5)CC4)cc3)c2cc1OC [CABOZANTINIB]																				Active
